Measurements reported in ChEMBL document CHEMBL1128673, “Conformationally constrained phosphotyrosyl mimetics designed as monomeric Src homology 2 domain inhibitors” (J Med Chem, 1995).

Legend:
[1] = biological target: Tyrosine-protein kinase Lck (Homo sapiens) (UniProt P06239); assay: In vitro binding to p56 Lck SH2 domain
Method in brief: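 Lck SH2 domain as a GST fusion (0.5–1.0 μM, Bradford) with 35 fmol (67 nCi) [125I]Bolton–Hunter hmT pY324 phosphopeptide and varying unlabelled pTyr analogue in 20 mM Tris-HCl, 250 mM NaCl, 0.1% BSA, 10 mM DTT, pH 7.4. Complexes were captured on glutathione-agarose overnight at 22 °C, pelleted at 12000g for 5 min, and unwashed pellets gamma-counted.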

[2] = In vitro binding to p85-C SH2 domain
Method in brief: (§1)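 GST fusion of the p85 PI-3 kinase C-terminal SH2 domain (0.5–1.0 μM, Bradford) with 35 fmol (67 nCi) [125I]Bolton–Hunter-labelled IRS-1 pY628 phosphopeptide and varying unlabelled pTyr analogue in 20 mM Tris-HCl, 250 mM NaCl, 0.1% BSA, 10 mM DTT, pH 7.4. Glutathione-agarose capture ran overnight at 22 °C, then 12000g for 5 min; pellet 125I was gamma-counted.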

[3] = biological target: Proto-oncogene tyrosine-protein kinase Src (Homo sapiens) (UniProt P12931); assay: In vitro binding to Src SH2 domain
Chain of Proto-oncogene tyrosine-protein kinase Src (Homo sapiens) (P12931 2-536 limits assumed): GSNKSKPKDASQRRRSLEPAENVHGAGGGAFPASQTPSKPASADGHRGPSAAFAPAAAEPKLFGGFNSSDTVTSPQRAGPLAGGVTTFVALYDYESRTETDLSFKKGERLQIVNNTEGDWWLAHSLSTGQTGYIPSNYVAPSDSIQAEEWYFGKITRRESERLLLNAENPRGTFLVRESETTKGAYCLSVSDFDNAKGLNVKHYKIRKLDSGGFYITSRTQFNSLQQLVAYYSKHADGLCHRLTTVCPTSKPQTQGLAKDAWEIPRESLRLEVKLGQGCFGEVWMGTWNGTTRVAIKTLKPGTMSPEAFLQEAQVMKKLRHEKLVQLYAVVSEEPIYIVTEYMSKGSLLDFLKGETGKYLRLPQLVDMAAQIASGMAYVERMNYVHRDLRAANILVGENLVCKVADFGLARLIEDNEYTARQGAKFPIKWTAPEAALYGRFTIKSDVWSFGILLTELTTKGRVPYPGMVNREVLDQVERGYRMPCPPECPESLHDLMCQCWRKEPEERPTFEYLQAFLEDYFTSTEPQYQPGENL

[4] = In vitro binding to Phospholipase C-gamma SH2 domain
Method in brief: as §1, with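 “Competition binding used GST” for “GST”, “PLCγ” for “p85 PI-3 kinase”, “PDGF pY1021” for “IRS-1 pY628”, “plus” for “and”, “analogue. Buffer was” for “analogue in”, “°C with mixing,” for “°C,”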

[5] = biological target: T1, Tyrosine-protein phosphatase non-receptor type 11 (Homo sapiens) (UniProt Q06124); assay: In vitro binding to SH-PTP2-N (SHP-2) SH2 domain
T1 sequence (whole entry): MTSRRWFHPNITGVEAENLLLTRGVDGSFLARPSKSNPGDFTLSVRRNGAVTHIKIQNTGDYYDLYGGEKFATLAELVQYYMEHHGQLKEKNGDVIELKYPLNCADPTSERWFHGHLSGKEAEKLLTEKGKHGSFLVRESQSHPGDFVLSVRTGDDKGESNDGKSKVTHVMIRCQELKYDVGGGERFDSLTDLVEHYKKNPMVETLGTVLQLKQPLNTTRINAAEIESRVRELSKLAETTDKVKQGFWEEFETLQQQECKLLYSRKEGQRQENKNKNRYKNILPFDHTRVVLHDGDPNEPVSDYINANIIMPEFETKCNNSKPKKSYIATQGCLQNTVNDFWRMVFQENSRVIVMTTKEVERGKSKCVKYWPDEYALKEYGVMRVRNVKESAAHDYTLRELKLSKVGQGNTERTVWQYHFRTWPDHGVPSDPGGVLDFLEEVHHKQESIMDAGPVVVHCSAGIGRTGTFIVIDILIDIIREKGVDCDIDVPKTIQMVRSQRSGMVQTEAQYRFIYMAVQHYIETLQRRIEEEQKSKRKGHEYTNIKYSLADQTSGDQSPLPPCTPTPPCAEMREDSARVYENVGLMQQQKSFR
Method in brief: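 SH-PTP2 N-terminal SH2 domain as a GST fusion (0.5–1.0 μM, Bradford) was mixed with 35 fmol (67 nCi) [125I]Bolton–Hunter IRS-1 pY1172 phosphopeptide and varying unlabelled pTyr analogue in 20 mM Tris-HCl, 250 mM NaCl, 0.1% BSA, 10 mM DTT, pH 7.4. Glutathione-agarose pull-down ran overnight at 22 °C, then 12000g for 5 min, with gamma counting of unwashed pellets.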

[6] = biological target: Growth factor receptor-bound protein 2 (Homo sapiens) (UniProt P62993); assay: In vitro binding to Growth factor receptor bound protein 2
Chain of Growth factor receptor-bound protein 2 (Homo sapiens) (P62993 whole entry, looked up, the tested form may be a part): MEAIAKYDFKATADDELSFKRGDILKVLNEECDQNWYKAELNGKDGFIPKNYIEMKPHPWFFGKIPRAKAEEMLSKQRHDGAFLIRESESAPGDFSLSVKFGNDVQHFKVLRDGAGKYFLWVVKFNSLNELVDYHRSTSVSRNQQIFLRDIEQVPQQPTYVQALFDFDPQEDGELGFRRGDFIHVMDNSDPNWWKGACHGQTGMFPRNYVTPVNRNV
Method in brief: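 GST–Grb2 SH2 fusion (0.5–1.0 μM, Bradford-estimated) with 35 fmol (67 nCi) [125I]Bolton–Hunter-labelled Shc pY317 phosphopeptide and varying unlabelled pTyr analogue in 20 mM Tris-HCl, 250 mM NaCl, 0.1% BSA, 10 mM DTT, pH 7.4. Glutathione-agarose was added, then overnight at 22 °C with mixing. After centrifugation at 12000g for 5 min, unwashed pellet radioactivity was gamma-counted.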

Chain of Tyrosine-protein kinase Lck (Homo sapiens) (P06239 2-509 limits assumed): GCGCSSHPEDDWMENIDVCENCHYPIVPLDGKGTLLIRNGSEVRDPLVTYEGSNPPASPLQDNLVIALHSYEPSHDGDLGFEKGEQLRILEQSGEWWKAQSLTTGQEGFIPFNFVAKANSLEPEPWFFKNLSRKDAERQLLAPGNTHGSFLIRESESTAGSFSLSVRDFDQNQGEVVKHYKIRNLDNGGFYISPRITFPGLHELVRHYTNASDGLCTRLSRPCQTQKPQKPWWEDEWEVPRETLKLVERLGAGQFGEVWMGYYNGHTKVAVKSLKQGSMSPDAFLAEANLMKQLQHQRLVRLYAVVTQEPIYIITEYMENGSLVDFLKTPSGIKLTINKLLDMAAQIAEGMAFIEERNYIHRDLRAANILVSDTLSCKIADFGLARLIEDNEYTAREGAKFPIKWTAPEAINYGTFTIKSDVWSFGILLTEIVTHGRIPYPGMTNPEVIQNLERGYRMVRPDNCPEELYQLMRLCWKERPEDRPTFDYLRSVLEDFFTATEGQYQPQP

Row | SMILES | ID50 [1] [mM] | ID50 [2] [mM] | ID50 [3] [mM] | ID50 [4] [mM] | ID50 [5] [mM] | ID50 [6] [mM]
1 | CC(=O)N1CC2Cc3cc(OP(=O)(O)O)ccc3C(C)(C2)C1 (racemic) | > 3 | 1.3 | 0.9 | > 3 | > 3 | –
2 | CC(=O)N[C@H](C(N)=O)[C@@H]1CCc2cc(OP(=O)(O)O)ccc21 (racemic) | > 3 | 1.5 | > 3 | > 3 | > 3 | > 3
3 | CC(=O)N[C@H](C(N)=O)[C@H]1CCc2cc(OP(=O)(O)O)ccc21 (racemic) | 1.5 | 1.5 | > 3 | > 3 | > 3 | > 3
4 | CC(=O)N1CC2Cc3cc(O)ccc3C(C)(C2)C1 (racemic) | > 6 | > 5 | > 6 | > 6 | > 3 | –
5 | N[C@@H](Cc1ccc(OP(=O)(O)O)cc1)C(=O)O | 5 | 3.5 | 3.5 | 2.3 | > 33 | 6.2
6 | CC(=O)N[C@@H](Cc1ccc(OP(=O)(O)O)cc1)C(N)=O | > 3 | 1.5 | 1 | 0.4 | > 3 | –
